Results published in ChEMBL document CHEMBL4513216, “Probing the Open Global Health Chemical Diversity Library for Multistage-Active Starting Points for Next-Generation Antimalarials” (ACS Infect Dis, 2020).

test: Toxicity liver stage against HepG2, at 10uM; format: cell-based; parameters: test concentration 10 uM, cell line HepG2-A16-CD81EGFP; settings: human, HepG2-A16-CD81EGFP cells; read-out: INHIBITION
Procedure, shortened: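 Uninfected HepG2-A16-CD81EGFP cells, 3 × 10^3 per well, 1536-well, plated on prespotted compound at 10 μM final, parasite-free screening media added to match infected plates; puromycin 10 μM positive, DMSO 0.5% negative; run in parallel with 48 h PbLuc assay at 37 °C, 5% CO2; viability by CellTiter-Glo luminescence, normalized to controls.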

Row | SMILES | cytotoxicity at 10 µM
1 | CCC(CC)C(=O)N1CCN(Cc2cc(-c3ccncc3)nn2C)CC1 | -27.9%
2 | CC(C)OCCS(=O)(=O)c1nccn1-c1cccc(F)c1 | -3.3%
3 | CC(=O)c1ccc(S(=O)(=O)N2CCC(c3n[nH]c(C)n3)CC2)cc1 | -5.24%
4 | CN(C)S(=O)(=O)N1CCCC(c2nccn2Cc2cccnc2)C1 (stereo unspecified) | 4.61%
5 | Cc1cccc2nc(-c3nc4c([nH]3)CCCNC4=O)cn12 | 3.67%
6 | O=C1[C@H]2CN(S(=O)(=O)C3CC3)C[C@H]2CN1CC1CC1 | 1.8%
7 | CO[C@@H]1CC[C@@H](N(C)C(=O)COc2ccc(F)cc2)[C@H]1O | 8.47%
8 | Cc1nnnn1-c1ccc(CC(=O)N2CCOCC(O)C2)cc1 (stereo unspecified) | -7.46%
9 | O=C(c1ccccn1)N1CC[C@@H](N2CCOCC2)[C@@H]1Cc1ccccc1 | -77.9%
10 | Cc1n[nH]cc1C(=O)N1CCCC(c2cccc(-n3ccnc3)n2)C1 (stereo unspecified) | -9.69%
11 | O=C(c1nn[nH]c1Nc1ccc(Cl)cc1)N1CCCCCC1 | 34.5%
12 | CCCc1nn(C2CCN(C(C)C)C2=O)c(=O)o1 (stereo unspecified) | -3.59%
13 | CCc1nnc(CN2CCN(c3cccc(OC)c3)C(=O)C2)o1 | 18.4%
14 | CCN(Cc1cc(Br)ccc1F)C(=O)C(C)NC(N)=O (stereo unspecified) | 11.6%
15 | CC(C)n1ncc2c1NC(=O)CC21C(=O)Nc2c(Cl)cc(Br)cc21 (stereo unspecified) | -5.15%
16 | COc1cccc(CCC2CCCN(C(=O)c3cnccn3)C2)c1 (stereo unspecified) | 13.7%
17 | O=C(CCC(=O)N1CCC(Cc2ccc(CO)cc2)C1)c1ccccc1 (stereo unspecified) | 0.727%
18 | NC(=O)c1cccc2nc([C@H]3CCN(Cc4ccccn4)C3)[nH]c12 | 4.32%
19 | COCC1CC2(CCN(C(=O)c3ccc(OC)c(Cl)c3)CC2)CO1 (stereo unspecified) | 15.4%
20 | CCN1CCC2(COCc3c(C)nc(N(C)C)nc32)C1 (stereo unspecified) | 5.76%
21 | Clc1ccccc1Cc1noc(CN2CCCC(CN3CCCC3)C2)n1 (stereo unspecified) | -3.15%
22 | CC(C)c1nc(CNCC2CCCN2c2cccnn2)cs1 (stereo unspecified) | -4.84%
23 | CC1c2ncc(CNC(=O)C3CC3)n2CCN1Cc1cnn(C)c1 (stereo unspecified) | -20.2%

Row | SMILES | cytotoxicity at 10 µM
24 | COC(C)c1nc(CN2CCNCC2)cs1 (stereo unspecified) | 4.68%
25 | O=C(c1cnccn1)N1CCCC2(CCN(Cc3cccnc3)C2)C1 (stereo unspecified) | -129%
26 | COc1cccc(OC)c1C(=O)N1CC(=O)N(C2CCC2)CC(O)C1 (stereo unspecified) | -5.59%
27 | Cc1cncc(C2CCCN2CCO)n1 (stereo unspecified) | -3.14%
28 | Cc1cc(C(=O)NCc2csc(N(C)C)n2)c2ccc(C)c(C)c2n1 | -0.724%
29 | c1ccc2oc(CN3CCCCC3Cn3cncn3)nc2c1 (stereo unspecified) | -13.9%
30 | Cc1ccc(Br)cc1C(=O)Nc1cc(C(N)=O)n(C)c1 | 1.41%
31 | Cc1nsc(NCc2ccc(S(=O)(=O)N(C)C(C)C)cc2)n1 | 16.2%
32 | CN(Cc1cc2cc(F)ccc2[nH]1)C(=O)C1CC(=O)N(C2CC2)C1 (stereo unspecified) | 0.0448%
33 | Cc1nnc2n1CCN(C(=O)C1CCN(Cc3ccccc3)CC1)C2 | 1.28%
34 | CN1CCCN(C(=O)c2nc3c(o2)CN(S(C)(=O)=O)C3)CC1 | -117%
35 | CSc1ccc(CNCCS(=O)(=O)N2CCOCC2)cc1 | 4.83%
36 | Cc1cc(F)ccc1C(=O)N1C[C@@H]2COC[C@]2(COCC2CC2)C1 | -146%
37 | NC(=O)c1cc2c(nc1-c1ccc3c(c1)OCCO3)CCC2 | -1.88%
38 | Cc1cccc(CN2CCC3(CC2)NC(=O)CC3c2ccccc2)n1 (stereo unspecified) | -0.508%
39 | CC(COc1ccccc1)NCc1nc(-c2cccnc2)no1 (stereo unspecified) | -14.1%
40 | CC(=O)N1CCC2(CC1)C(=O)N(c1cccnc1)c1ccc(F)cc12 | 10.6%
41 | CN(C)CC(=O)N1CCC2(CCc3cc(-c4cccnc4)ccc32)CC1 | 4.01%
42 | O=C1CC(c2ccc(C(=O)O)cc2)c2ncn(-c3ccc(F)cc3)c2N1 (stereo unspecified) | -3.67%
43 | Cc1nc(NCCCn2cccn2)c2c(n1)c(C)nn2C | 6.64%
44 | CCC(CO)n1cnc2scc(C)c2c1=O (stereo unspecified) | -7.37%
45 | Cc1ccccc1C1(CNCc2cnc(N3CCOCC3)nc2)CC1 | -8.23%
46 | CCN(CC1CCOCC1)C(=O)Cn1ccccc1=O | -19.9%

Row | SMILES | cytotoxicity at 10 µM
47 | Cc1ccccc1CC(=O)NS(=O)(=O)c1cccc2cnccc12 | -0.601%
48 | CCCN1CCC(Cc2nc(CN3CCN(C)CC3)no2)CC1 | 1.25%
49 | O=C(NCCCn1nc2ccccn2c1=O)NCCC1CCC1 | 5.47%
50 | O=C(Nc1ccc(-c2csnn2)cc1)N1CC[C@H](O)C1 | -4.62%
51 | CCOCCN1CCN([C@@H]2c3ccccc3C3(CCNCC3)[C@H]2O)CC1 | -0.777%
52 | Cc1ccc2[nH]nc(C(=O)NCC3CCN(Cc4c[nH]cn4)C3)c2c1 (stereo unspecified) | -15.1%
53 | CS(=O)(=O)Cc1ccc(CNc2ncc(C#N)cc2Cl)cc1 | 3.47%
54 | CN1CCN(C2CCN(CC(=O)NCC(F)(F)F)CC2)C1=O | -9.78%
55 | C[C@@H]1CN(C2CCN(c3ccccc3F)CC2)C[C@]1(C)O | -2.19%
56 | CN(C)CCN1CCCC12CCCN(Cc1ccoc1)C2 (stereo unspecified) | 7.88%
57 | CN(C)C(=O)N1CCn2cc(CNC(=O)CC3CC3)nc2C1 | -80.2%
58 | O=C1[C@H]2CN(Cc3cccs3)C[C@H]2CN1c1ccsc1 | -79%
59 | COCCc1noc(CN2CCCC2c2c(C)nn(C)c2Cl)n1 (stereo unspecified) | -7.71%
60 | CC(=O)N1N=C(c2ccccc2)OC1C(=O)NCCC1=CCCCC1 (stereo unspecified) | 9.74%
61 | c1cnn(CCN2CCOC(Cn3cncn3)C2)c1 (stereo unspecified) | -0.498%
62 | c1ccc(N2CCC3(COCCN(c4ncccn4)C3)C2)nc1 (stereo unspecified) | 2.78%
63 | CN(C)C1CC2(CCN(C(=O)C3(C#N)CC3)CC2)c2ccccc21 (stereo unspecified) | -113%
64 | O=C(NCc1cc[nH]n1)NCC(O)c1ccc(F)cc1F (stereo unspecified) | 1.78%
65 | Cc1nsc(NC(=O)N2CCCC2C)n1 (stereo unspecified) | -38.7%
66 | Cc1nonc1CN(C)Cc1cnn(-c2ccc(F)cc2)c1 | -16.3%
67 | Cc1cc(C)n(C2CCN(S(C)(=O)=O)CC2)n1 | 15.7%
68 | COCCn1c(C(=O)NCc2n[nH]c(C)n2)cc2ccccc21 | -3.83%
69 | Cc1cc(C)n(CCN(C)Cc2c[nH]nc2-c2ccc3c(c2)OCO3)n1 | 0.562%

Row | SMILES | cytotoxicity at 10 µM
70 | CCCN(CCc1ccccc1)C(=O)c1ccccc1NCC(=O)O | 7.38%
71 | CCC(=O)N1CCCC1c1nccnc1Nc1ncccn1 (stereo unspecified) | 3.58%
72 | Cn1cnc2c1CCN(Cc1csc(-c3ccc(F)cc3)n1)C2 | -4.78%
73 | NCCCC(=O)NCC1(O)CCN(c2ccnc3cccnc23)C1 (stereo unspecified) | 1.58%
74 | CN(Cc1cc(C(C)(C)C)n[nH]1)C(=O)c1ccccc1C1CCNC1 (stereo unspecified) | -2.32%
75 | Cc1nccn1C1CCCN(C(=O)c2ccc3c(c2)COC3)C1 (stereo unspecified) | -10.8%
76 | CCOc1cc(CN(C)CCCC#N)ccc1OC(F)F | -10.3%
77 | c1cnn(CCC2CCN(Cc3ccc4[nH]ccc4c3)CC2)c1 | -7.57%
78 | COc1ccc([C@@H]2CN(C(=O)CCn3cccn3)C[C@H]2NC(C)=O)cc1 | 7.18%
79 | CC(=O)N1CCC2(C1)CN(C(=O)C1CCOC1)C2 (stereo unspecified) | 4.88%
80 | CN1CC(C(=O)NCCOc2ccc3c(c2)OCO3)CC1=O (stereo unspecified) | -4.35%
81 | CC(=O)N1CC[C@@H](N2CCN(C)CC2)[C@@H]1Cc1ccccc1 | 9.04%
82 | Cc1ccc(S(=O)(=O)NC(=O)COc2ccc(CC#N)cc2)s1 | 2.52%
83 | Cc1cc(CN2CCC(N(C)Cc3nnc(C4CC4)n3C)C2)on1 (stereo unspecified) | -11.6%
84 | CC[C@H](C)Cn1nc(C2CCNCC2)n(Cc2ccccc2)c1=O | -5.82%
85 | O=C(c1ccccc1F)N(CCCO)S(=O)(=O)c1cccs1 | 4.95%
86 | Cc1cnc(N2C[C@H]3CCN(CC4CC4)C[C@H]3C2)nc1 | 6.34%
87 | CC(C)NC(=O)N1CCn2c(nnc2C2CCCN2)C1 (stereo unspecified) | -1.32%
88 | CCOC(=O)C1CCN(C(=O)c2cc(Br)ccc2-n2cnnn2)CC1 | -2.41%
89 | N#CCCN(CC(=O)Nc1ccc(Br)cc1Cl)Cc1cccnc1 | 11%
90 | CCCc1nnc(C(=O)N(C)Cc2cnc3ccccn23)o1 | -3.41%
91 | O=C(Nc1ccc(F)cc1)NC1(CCO)CCOCC1 | 22.3%
92 | CN(CCCNC(=O)c1ccccc1OCC(N)=O)CC(F)(F)F | -7.53%

Row | SMILES | cytotoxicity at 10 µM
93 | CC(=O)N1CCOC(CCc2cc(-c3c(C)noc3C)ncn2)C1 (stereo unspecified) | -1.98%
94 | c1ccc(-c2nc(CNC3CCCN(c4cccnn4)C3)no2)cc1 (stereo unspecified) | 15.9%
95 | O=C(NCc1ccon1)N1CCC(n2ccc(C(F)(F)F)n2)CC1 | -0.0817%
96 | CC(C)(NCCOc1ccc(CC#N)cc1)c1nccs1 | -3.25%
97 | CCCn1c(O)nnc1SCC1OCCc2ccccc21 (stereo unspecified) | 4.32%
98 | CCc1nnc2n1CCN(C(=O)COCCc1ccccc1)C2 | -8.28%
99 | c1cc(CN2C[C@@H]3OCCN(CC4CCCO4)[C@@H]3C2)cs1 (stereo partly specified) | -76.9%
100 | COc1ccccc1[C@@H]1CN(Cc2cnn(C)c2C)C[C@H]1C(=O)O | -3.53%
101 | O=C(c1cc(Cn2ccc3ccccc32)[nH]n1)N1CCC[C@H]1CO | -1.99%
102 | Cn1cc(C(=O)Nc2ccc3c(c2)CN(C(=O)C2CC2)CC3)nn1 | 4.59%
103 | CCN(CC)C(=O)c1ccc(COc2ccccc2C#N)o1 | 1.96%
104 | COC(=O)Cn1c(=O)[nH]c2cn(-c3cccc(C)c3)c(=O)n21 | 5.42%
105 | O=C(c1cc(C2CC2)[nH]n1)N1CCCN(c2nccs2)CC1 | 6.37%
106 | O=C(O)[C@@H]1CCN(C(=O)c2ccccn2)[C@@H]1c1ccc(F)cc1 | 4.16%
107 | O=C(c1cc(Cl)c2c(c1)OCO2)N1CCN(c2cnccn2)CC1 | 6.76%
108 | CCC(C)N(C)S(=O)(=O)c1ccc(CCNC(C)=O)s1 (stereo unspecified) | -3.45%
109 | O=C(C1CC=CC1)N1CCC2(CCN(Cc3cccc(F)c3)CC2)C1 | -4.48%
110 | CC(C)N(C(=O)N1CCn2cncc2C1)C(C)C | -12.3%
111 | Oc1ccc(N(CCc2ccccc2)CCn2cncn2)cc1 | 4.21%
